Where no end group is shown, it is not given here.
How the values were obtained:
[1] = tested on: MCF-10A cells; assay: PI and Annexin V staining, fluorescent images; format: cell-based, human; conditions: 5.0 μM
In short: (§1)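 MCF-7 (DMEM, 5% FBS) or MCF-10A (DMEM/F12 with horse serum, hydrocortisone, insulin, EGF, cholera toxin) seeded at 2 × 10^4 cells/well in 48-well plates and cultured 24 h. Peptide added, with PBS as negative control. After 1−3 h, Alexa Fluor 488 Annexin V (1:250 v/v) and PI (1:1,000 v/v) were added for 30 min at 37°C. Cells were then imaged by fluorescence microscopy.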

[2] = tested on: HUVECs; assay: Anti-angiogenesis assay; format: cell-based, human; conditions: 10.0 μM, 10−12 h, in comparison with the blank control (PBS), one-way ANOVA, Angiogenesis Analyzer for ImageJ
In short: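 HUVECs grown in Medium 200 with low serum growth supplement at 37°C, 5% CO2. Matrigel thawed overnight at 4°C, added to μ-Slide wells and polymerised 30−60 min in a humidified incubator. HUVECs at 1 × 10^5 cells/mL were added and incubated 10−12 h at 37°C, 5% CO2, with a PBS-treated negative control. Tube formation was then imaged by fluorescence microscopy.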

[3] = tested on: MCF 7, A375 and U87 cancer cell lines; assay: MTT assay, comparison over three cancer cell lines; format: cell-based; conditions: result in words
In short: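 Lines used: MCF-7 (DMEM, 5% FBS) and A375 and U87 (DMEM, 10% FBS, penicillin/streptomycin). Seeded at 5,000 cells/well and grown 24 h. Peptides were diluted from 10 mM stock in medium; PBS served as control; triplicates. After 24 h exposure, MTT was added for 4 h at 37°C. Formazan was dissolved in DMSO and OD read at 550 nm.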

[4] = tested on: MCF-10A cells; assay: Apoptosis assay, flow cytometry Annexin V/PI; format: cell-based, human; conditions: 5 μM, normal breast cell line
In short: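 MCF-10A cells, a normal breast line, grown in DMEM/F12 with 5% horse serum, hydrocortisone, insulin, EGF and cholera toxin. Seeded at 2 × 10^5 cells/mL in 6-well plates and cultured 24 h before peptide exposure; PBS served as negative control. After 1−3 h, cells were washed in cold PBS and set to 1 × 10^6 cells/mL in Annexin-binding buffer. Stained with Alexa Fluor 488 Annexin V plus PI for 10 min at room temperature. Read by flow cytometry, excitation 488 nm, emission 530 and 575 nm.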

[5] = tested on: MCF-7 cells; assay: PI and Annexin V staining, fluorescent images; format: cell-based; conditions: 5 μM, in comparison with AP1-Z1
In short: as §1

[6] = tested on: malignant melanoma cell line, A375; assay: MTT assay; format: cell-based; conditions: A375, 24-h incubation with peptide, triplicate, OD 550 nm
In short: (§2)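 ATCC cells were maintained at 37°C, 5% CO2: U87 and A375 in DMEM with 10% FBS and 1% penicillin/streptomycin, MCF-7 in DMEM with 5% FBS. They were seeded at 5,000 cells/well and grown 24 h. Peptide came from a 10 mM stock diluted in medium; controls got PBS. MTT (5 mg/mL in PBS, pH 7.4) was added for 4 h, then formazan was dissolved in DMSO.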

[7] = tested on: breast cancer cell line, MCF-7; assay: MTT assay; format: cell-based; conditions: MCF-7, 24-h incubation with peptide, triplicate, OD 550 nm
In short: as §2

[8] = tested on: brain glioma cell line, U87; assay: MTT assay; format: cell-based; conditions: U87, 24-h incubation with peptide, triplicate, OD 550 nm
In short: as §2

[9] = Circular dichroism spectroscopy; format: physicochemical; conditions: CD, CDNN
In short: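 POPE/POPG (7:3) dried from chloroform under N2 overnight, resuspended in PBS pH 7.4 and extruded through 0.1-μm membranes to form SUVs, used within 6 h. Peptide at 0.5 mM in PBS pH 7.4, alone or with SUVs. Spectra taken at 25°C from 250–190 nm in a 0.1-mm quartz cell, 1-nm steps, 60 nm/min. Each spectrum averaged three scans and was baseline-subtracted. Helix content estimated by CDNN 2.1.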

[10] = 0.5 mM peptide in 1× PBS buffer pH 7.4, 25°C, average of three scans

Row | Substance | IC50 [6] | IC50 [7] | IC50 [8] | α helix ratio [9, 10] | also measured
1 | FLFKLIPKAIKGLIKAFK [AP1-Z5a] | – | – | – | – | apoptosis of MCF-10A cells (ANXA5/PI fluorescent images) [1]: no significant change in the apoptosis; angiogenesis (tube formation of HUVECs) [2]: significantly inhibited angiogenesis; IC50 relative to the other peptides [3]: relatively lower; apoptosis of MCF-10A cells [4]: did not significantly promote the apoptosis; apoptosis of MCF-7 cells (ANXA5/PI fluorescent images) [5]: significantly induced the apoptosis
2 | FLFSLIPHAISGLISAFK-NH2 [AP1-Z1] | 9.48 µM | 7.22 µM | 10.2 µM | – | –
3 | FLFKLIKKAIKKLIKAFK [AP1-Z7] | – | – | – | 16.16% | α helix ratio ([9]; 0.5 mM peptide in POPE/POPG (7:3) SUVs in 1× PBS, 3:1 lipid:peptide): 44.95%
4 | FLFSLIKHAIKGLISAFK [AP1-Z3a] | – | – | – | 24.28% | –
5 | FLFKLIKHAIKGLIKAFK-NH2 [AP1-Z5b] | 2.61 µM | 1.04 µM | 3.12 µM | – | –
